As usually defined, the Kd is the concentration at which binding is half-saturated.

Results on one molecule are retold here after ChEMBL document CHEMBL4715918, “Syntheses and evaluation of acridone-naphthalimide derivatives for regulating oncogene PDGFR-β expression” (Bioorg Med Chem, 2021).

Experiment [1] concerns Quadruplex DNA. In words: Binding affinity to 5'-biotin-d [GCTGGGAGAAGGGGGGGCGGCGGGGCAGGGAGGGTGGACGC]-3' G4-quadruplex DNA (unknown origin) assessed as decrease in positive peak by CD spectroscopy. The class given is nucleic-acid assay. Conditions: dose 2-10 equiv. In outline:
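CD spectra: oligomers at 2 μM final, in BPES pH 5.5 (i-motif) or Tris-HCl pH 7.4 (G-quadruplex). Samples were annealed (95 °C 5 min, slow cool, 4 °C overnight), then titrated with increasing compound. Spectra were recorded at 25 °C over 230–330 nm in a 1 mm cuvette, buffer-subtracted, averaged and smoothed.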

For experiment [2], the target named is Quadruplex DNA. In words: Binding affinity to 5'-biotin-d [GCTGGGAGAAGGGGGGGCGGCGGGGCAGGGAGGGTGGACGC]-3' G4-quadruplex DNA (unknown origin) by surface plasmon resonance assay. The experiment is classed as nucleic-acid assay. Summed up:
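SPR: biotinylated oligomers were captured on a neutravidin chip at ~1000 RU, with a blank reference cell. Running buffer was 20 mM MES pH 5.5, 100 mM KCl, 0.05% Tween-20 for the i-motif, or 50 mM Tris-HCl pH 7.4, 100 mM KCl for the G-quadruplex. Ligand was injected at 0–10 μM (six concentrations), with 200 s association and 300 s dissociation at 25 °C.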
A general note: SPR reads the build-up and loss of mass on a sensor chip optically.

The test system of experiment [3] is MCF7. In words: Induction of cell cycle arrest in human MCF7 cells assessed as accumulation at G2/M phase at 0.625 to 10 uM after 48 hrs by propidium iodide staining based flow cytometric analysis (reference value: 15.8%). The class given is functional. Conditions: dose 0.625-10 µM. Summed up: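 MCF-7 cells, 2 × 10^5/well, were pre-grown 12 h, then treated with 10, 5, 2.5, 1.25, 0.625 μM compound or DMSO. Cells were fixed in 75% ethanol at −20 °C overnight. Staining was 50 μg/mL PI with RNase A, 30 min at room temperature in the dark. Flow cytometry collected 10,000 events; phase distribution was determined.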
A general note: Flow cytometry measures light scatter and fluorescence of single cells or particles in a stream.

In experiment [4] the test system is MCF7. In words: Induction apoptosis in human MCF7 cells assessed as necrotic cells at 2.5 uM incubated for 24 hrs by Annexin-FTTC/PI staining based flow cytometric analysis (reference value: 0.11%). The class given is functional.

Consider `Cc1ccc2c(c1)c(=O)c1cc(C(=O)NCCCN(C)CCCN3C(=O)c4cccc5c(N6CCN(C)CC6)ccc(c45)C3=O)ccc1n2-c1ccc(C(=O)NCCCN(C)CCCN2C(=O)c3cccc4c(N5CCN(C)CC5)ccc(c34)C2=O)cc1`, for which the Activity result was “Dose-dependent effect” in the experiment on Quadruplex DNA [1], 31.5% in the experiment with MCF7 [3] and 0.49% in the experiment with MCF7 [4]. Moreover, at Quadruplex DNA [2], the affinity, expressed as Kd, was 3.23 µM.
